Reference: article PMC8802302 (Journal of Medicinal Chemistry, 2021)
pIC50: −log10 of the molar value.

Experiments:
16-member kinase panel = experiment: Eurofins custom enzymatic kinase panel, count of kinases inhibited; assay type: biochemical; conditions: 16-member Eurofins panel, 1 μM
Summary of the method: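 Radiometric kinase assays were run with ATP at Km. Each test compound was tested at a single concentration of 1 μM, in duplicate, against each panel kinase, with results as percent of control. The count is the number of kinases at ≤ 10 PoC, i.e. inhibited ≥ 90%.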

DRAK1 (DRAK1-NLuc) = molecular target: T1, DRAK1 (DRAK1-NLuc) (Homo sapiens, UniProt Q9UEE5); experiment: NanoBRET cellular target engagement assay; assay type: cell-based
T1 sequence (Q9UEE5 1-414): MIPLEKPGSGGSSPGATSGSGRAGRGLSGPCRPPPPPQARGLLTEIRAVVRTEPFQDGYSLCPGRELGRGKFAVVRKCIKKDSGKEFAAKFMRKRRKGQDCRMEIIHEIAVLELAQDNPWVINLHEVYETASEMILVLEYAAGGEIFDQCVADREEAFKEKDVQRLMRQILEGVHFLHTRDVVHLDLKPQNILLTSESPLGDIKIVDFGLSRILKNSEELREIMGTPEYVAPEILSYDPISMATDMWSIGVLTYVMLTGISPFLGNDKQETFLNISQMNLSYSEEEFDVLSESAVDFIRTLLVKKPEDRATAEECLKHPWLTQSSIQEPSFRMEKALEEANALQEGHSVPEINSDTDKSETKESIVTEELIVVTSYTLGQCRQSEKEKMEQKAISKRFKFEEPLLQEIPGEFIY

ULK2 = molecular target: T2, ULK2 (Homo sapiens, UniProt Q8IYT8); experiment: Eurofins kinase enzymatic radiometric assay; assay type: biochemical
T2 sequence (Q8IYT8 1-1036): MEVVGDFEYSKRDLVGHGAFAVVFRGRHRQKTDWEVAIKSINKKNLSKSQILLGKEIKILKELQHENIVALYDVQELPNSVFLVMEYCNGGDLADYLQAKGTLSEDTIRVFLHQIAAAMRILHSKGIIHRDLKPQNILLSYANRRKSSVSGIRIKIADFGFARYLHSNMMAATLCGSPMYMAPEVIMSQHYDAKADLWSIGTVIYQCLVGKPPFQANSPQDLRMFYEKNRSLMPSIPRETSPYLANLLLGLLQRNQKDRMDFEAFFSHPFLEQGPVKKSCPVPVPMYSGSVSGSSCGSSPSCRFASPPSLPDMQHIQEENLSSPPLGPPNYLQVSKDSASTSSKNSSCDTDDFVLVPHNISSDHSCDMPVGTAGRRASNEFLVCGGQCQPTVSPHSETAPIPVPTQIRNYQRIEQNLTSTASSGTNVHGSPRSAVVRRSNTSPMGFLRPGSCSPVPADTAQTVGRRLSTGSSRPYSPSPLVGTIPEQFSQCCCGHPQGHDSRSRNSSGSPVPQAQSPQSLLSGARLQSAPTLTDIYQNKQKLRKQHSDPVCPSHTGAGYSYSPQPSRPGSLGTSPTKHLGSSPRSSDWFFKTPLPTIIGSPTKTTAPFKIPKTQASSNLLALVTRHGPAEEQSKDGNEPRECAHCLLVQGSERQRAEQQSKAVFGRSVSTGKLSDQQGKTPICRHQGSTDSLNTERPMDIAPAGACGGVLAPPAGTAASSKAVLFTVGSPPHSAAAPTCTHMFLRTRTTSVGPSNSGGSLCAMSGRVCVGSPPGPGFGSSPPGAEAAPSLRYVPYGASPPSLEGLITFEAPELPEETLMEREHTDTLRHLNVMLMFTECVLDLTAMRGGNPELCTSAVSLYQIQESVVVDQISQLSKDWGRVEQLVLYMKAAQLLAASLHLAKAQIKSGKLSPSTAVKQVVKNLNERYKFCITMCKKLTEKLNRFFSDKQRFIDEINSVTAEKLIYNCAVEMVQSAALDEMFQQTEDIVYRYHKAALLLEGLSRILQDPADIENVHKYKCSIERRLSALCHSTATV
Summary of the method: (§1)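 Radiometric kinase activity assay with ATP at the Km for each kinase. Test compounds were run as 9-point dose–response curves in duplicate to give IC50.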

[1] = system: 403 wild-type (WT) human kinases; experiment: DiscoverX scanMAX kinome-wide selectivity screen; assay type: binding; conditions: 403 WT human kinases; for no. kinases with PoC < 10: DiscoverX scanMAX, 1 μM; for S10 (1 μM): Percentage of screened kinases with PoC values < 10 at 1 μM
DRAK2 = molecular target: T3, DRAK2 (Homo sapiens, UniProt O94768); experiment: Eurofins kinase enzymatic radiometric assay; assay type: biochemical
T3 sequence (O94768 1-372): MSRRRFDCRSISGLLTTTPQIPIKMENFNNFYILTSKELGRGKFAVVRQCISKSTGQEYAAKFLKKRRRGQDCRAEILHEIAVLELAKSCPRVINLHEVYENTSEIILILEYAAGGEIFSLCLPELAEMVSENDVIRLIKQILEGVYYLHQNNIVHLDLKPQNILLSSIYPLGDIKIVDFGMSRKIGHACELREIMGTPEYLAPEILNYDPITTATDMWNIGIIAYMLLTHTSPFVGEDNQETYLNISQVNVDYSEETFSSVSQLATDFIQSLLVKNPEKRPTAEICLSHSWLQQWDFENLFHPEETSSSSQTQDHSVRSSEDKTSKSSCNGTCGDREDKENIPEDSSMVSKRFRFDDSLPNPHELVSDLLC
Summary of the method: as §1

JAK2 = JAK2 (Homo sapiens, UniProt O60674); experiment: Eurofins kinase enzymatic radiometric assay; assay type: biochemical
Sequence of JAK2 (O60674 whole entry): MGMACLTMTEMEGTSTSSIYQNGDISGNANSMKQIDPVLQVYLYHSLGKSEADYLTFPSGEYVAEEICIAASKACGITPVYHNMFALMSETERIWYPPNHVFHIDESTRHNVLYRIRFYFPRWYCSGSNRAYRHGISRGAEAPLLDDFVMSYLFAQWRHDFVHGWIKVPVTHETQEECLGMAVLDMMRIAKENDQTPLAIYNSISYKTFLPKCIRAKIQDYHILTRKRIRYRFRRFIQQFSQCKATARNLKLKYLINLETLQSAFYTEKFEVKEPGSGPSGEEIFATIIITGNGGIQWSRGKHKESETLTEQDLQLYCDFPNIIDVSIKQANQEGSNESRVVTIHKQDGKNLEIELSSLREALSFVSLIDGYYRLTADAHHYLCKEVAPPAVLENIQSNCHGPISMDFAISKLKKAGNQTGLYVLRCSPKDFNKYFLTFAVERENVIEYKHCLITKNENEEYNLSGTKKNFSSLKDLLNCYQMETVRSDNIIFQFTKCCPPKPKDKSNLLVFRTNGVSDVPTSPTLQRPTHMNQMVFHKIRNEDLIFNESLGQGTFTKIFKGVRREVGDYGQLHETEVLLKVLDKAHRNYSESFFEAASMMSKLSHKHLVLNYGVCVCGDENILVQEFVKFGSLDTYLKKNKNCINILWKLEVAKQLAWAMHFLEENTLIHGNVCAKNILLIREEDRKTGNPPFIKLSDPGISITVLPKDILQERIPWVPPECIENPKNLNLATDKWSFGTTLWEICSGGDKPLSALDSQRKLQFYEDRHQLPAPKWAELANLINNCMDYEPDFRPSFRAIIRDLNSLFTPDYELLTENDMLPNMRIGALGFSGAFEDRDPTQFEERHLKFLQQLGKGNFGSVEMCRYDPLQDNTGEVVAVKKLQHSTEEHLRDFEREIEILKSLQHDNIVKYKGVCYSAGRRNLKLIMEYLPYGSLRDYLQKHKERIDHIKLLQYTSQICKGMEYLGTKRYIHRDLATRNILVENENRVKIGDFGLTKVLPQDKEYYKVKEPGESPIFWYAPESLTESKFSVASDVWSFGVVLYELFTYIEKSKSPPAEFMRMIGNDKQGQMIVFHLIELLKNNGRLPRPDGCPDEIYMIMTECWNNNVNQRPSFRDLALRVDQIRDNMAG
Summary of the method: as §1

no. kinases ≤ 10 PoC in enzyme panel (16-member kinase panel) | fold loss in potency, enzymatic versus NanoBRET, DRAK1 (DRAK1 (DRAK1-NLuc)) [fold] | DRAK1 NanoBRET IC50 (DRAK1 (DRAK1-NLuc); HEK293, 0.5 μM tracer K-9, n = 1 where no error, SEM n = 3) | pIC50 (ULK2) | pIC50 (DRAK2) | pIC50 (JAK2) | Compound | no. kinases with PoC < 10 [1] | S10 (1 μM) [1]
1 | < 10 | submicromolar | 5.76 | 7.21 | – | Cc1nn(CC(F)(F)F)cc1Nc1ncc(C2CC2)c(NCCCNC(=O)C2CCC2)n1 [Compound 4, N-(3-((5-Cyclopropyl-2-((3-methyl-1-(2,2,2-trifluoroethyl)-1H-pyrazol-4-yl)amino)pyrimidin-4-yl)amino)propyl)cyclobutanecarboxamide] | 11 | 0.027
0 | < 10 | – | – | – | < 5.00 | O=C(NCCCNc1ccnc(Nc2cccc(NC(=O)N3CCCC3)c2)n1)C1CCC1 [Compound 17, N-(3-((4-((3-(Cyclobutanecarboxamido)propyl)amino)pyrimidin-2-yl)amino)phenyl)pyrrolidine-1-carboxamide] | 3 | 0.007
